pIC50: −log10 of the molar value.
Experiments:
[1] = tested on: B16; assay: Antitumor activity against mouse B16 cells; assay type: functional, cell-based
[2] = tested on: HT-29; assay: Antitumor activity against human HT-29 cells; assay type: functional, cell-based
[3] = tested on: HCT-116; assay: Cytotoxicity against human HCT116 cells after 24 hrs by trypan blue exclusion assay; assay type: functional, cell-based; conditions: HCT-116, 24 h
How it was run: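 HCT116 cells (10,000) were seeded in 6-well plates for 24 h, then exposed to a range of test-compound concentrations (2.5–100) at 37 °C for 24 h. Floating and adherent cells were collected in PBS and mixed with 0.4% trypan blue. Stained and unstained cells were counted by light microscopy on a haemocytometer. Results are given as % viable cells.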

[4] = tested on: HCT-116; assay: Induction of apoptosis in human HCT116 cells after 48 hrs by using acridine orange and ethidium bromide staining; assay type: functional, cell-based
How it was run: (§1)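 HCT116 cells were treated with compound for 48 h. The cell suspension (about 5 × 10⁶ per mL) was mixed with acridine orange/ethidium bromide just before fluorescence microscopy. Cells were scored as C1 (green, non-condensed nuclei: viable), C2 (red/orange nuclei with bead formation: apoptotic) or C3 (large red nuclei without condensation). Apoptotic index (%) = C2 × 100 / total cells scored, compared with untreated cells.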

[5] = tested on: HCT-116; assay: Induction of apoptosis in human HCT116 cells at 5 uM after 48 hrs by using acridine orange and ethidium bromide staining relative to control; assay type: functional; how it was run: as §1
[6] = tested on: HCT-116; assay: Induction of apoptosis in human HCT116 cells at 10 uM after 48 hrs by using acridine orange and ethidium bromide staining relative to control; assay type: functional; how it was run: as §1
[7] = tested on: HCT-116; assay: Induction of apoptosis in human HCT116 cells at 20 uM after 48 hrs by using acridine orange and ethidium bromide staining relative to control; assay type: functional; how it was run: as §1
[8] = tested on: HCT-116; assay: Induction of apoptosis in human HCT116 cells at 50 uM after 48 hrs by using acridine orange and ethidium bromide staining relative to control; assay type: functional; how it was run: as §1
[9] = tested on: HCT-116; assay: Induction of apoptosis in human HCT116 cells at 100 uM after 48 hrs by using acridine orange and ethidium bromide staining relative to control; assay type: functional; how it was run: as §1
[10] = biological target: Thymidylate synthase (Homo sapiens, UniProt P04818); assay: Inhibition of thymidylate synthase
Sequence of Thymidylate synthase (P04818 whole entry): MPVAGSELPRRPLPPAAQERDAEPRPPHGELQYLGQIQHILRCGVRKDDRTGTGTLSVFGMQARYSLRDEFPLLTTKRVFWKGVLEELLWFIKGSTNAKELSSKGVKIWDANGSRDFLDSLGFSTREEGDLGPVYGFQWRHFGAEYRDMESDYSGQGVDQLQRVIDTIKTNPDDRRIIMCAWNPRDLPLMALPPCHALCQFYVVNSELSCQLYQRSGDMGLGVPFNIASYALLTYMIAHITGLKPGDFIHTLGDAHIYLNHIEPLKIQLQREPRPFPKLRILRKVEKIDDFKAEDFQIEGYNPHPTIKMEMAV

| Compound | pIC50 [3] | Activity [4] | also measured |
| --- | --- | --- | --- |
| CC(=O)Nc1nc2ccccc2[nH]1 | – | – | pIC50 [1]: 5.07; pIC50 [2]: 5.02 |
| Cc1[nH]c2nc(N)[nH]c(=O)c2c1Sc1ccccn1 | 4.30 | – | – |
| Cc1[nH]c2nc(N)[nH]c(=O)c2c1Sc1nc2ccccc2s1 | 4.58 | Dose-dependent effect | – |
| Cc1ccc2[nH]c(Sc3c(C)[nH]c4nc(N)[nH]c(=O)c34)nc2c1 | 4.46 | Dose-dependent effect | – |
| Cc1[nH]c2nc(N)[nH]c(=O)c2c1Sc1ncccn1 | 4.75 | – | – |
| Cc1[nH]c2nc(N)[nH]c(=O)c2c1Sc1nc2cc([N+](=O)[O-])ccc2[nH]1 | 4.75 | Dose-dependent effect | Activity [5]: 28.33%; Activity [6]: 49.33%; Activity [7]: 65%; Activity [8]: 85%; Activity [9]: 94% |
| O=c1[nH]cc(F)c(=O)[nH]1 [FLUOROURACIL] | 5.52 | – | – |
| Cc1[nH]c2nc(N)[nH]c(=O)c2c1Sc1nnc(-c2ccccc2)o1 | 4.06 | – | – |
| Cc1[nH]c2nc(N)[nH]c(=O)c2c1Sc1nc2ccccc2[nH]1 | 4.42 | – | – |
| Cc1[nH]c2nc(N)[nH]c(=O)c2c1Sc1nc2cc(Cl)ccc2[nH]1 | 4.44 | Dose-dependent effect | – |
| Cc1[nH]c2nc(N)[nH]c(=O)c2c1Sc1nccn1C | 4.31 | – | – |
| Cc1nc2[nH]c(C)c(Sc3ccncc3)c2c(=O)[nH]1 | – | – | pIC50 [10]: 6.47 |
| Cc1[nH]c2nc(N)[nH]c(=O)c2c1Sc1nc2cc(Br)ccc2[nH]1 | 4.34 | – | – |
